Assay [1] addresses T1, Monoglyceride lipase (Homo sapiens) (UniProt Q99685).
T1 sequence (whole entry): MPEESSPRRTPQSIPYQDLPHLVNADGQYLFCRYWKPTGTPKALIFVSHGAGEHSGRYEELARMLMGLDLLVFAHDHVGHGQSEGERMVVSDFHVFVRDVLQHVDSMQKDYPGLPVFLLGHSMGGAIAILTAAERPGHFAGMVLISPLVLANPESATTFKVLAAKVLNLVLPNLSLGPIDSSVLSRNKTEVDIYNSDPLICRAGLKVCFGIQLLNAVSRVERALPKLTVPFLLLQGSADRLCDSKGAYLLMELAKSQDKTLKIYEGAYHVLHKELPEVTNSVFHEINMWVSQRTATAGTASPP
Briefly: Inhibition of MAGL at 10^-4.5 to 10^-5 M after 30 mins by liquid scintillation counter in presence of DTT. Summed up:
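Purified MAGL (3 ng; Tris pH 8.0, 50 mM, 0.1% BSA) preincubated 10 min at room temperature with inhibitor at 10−4.5 and 10−5 M or DMSO; DTT (10−2 M) then added, 15 min at 37 °C, before [3H]-2-OG hydrolysis assay as standard; activity normalized to respective control, n analysed by one-way ANOVA with Bonferroni test.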

Assay [2] addresses T2, Monoglyceride lipase (Mus musculus) (UniProt O35678).
T2 sequence (whole entry): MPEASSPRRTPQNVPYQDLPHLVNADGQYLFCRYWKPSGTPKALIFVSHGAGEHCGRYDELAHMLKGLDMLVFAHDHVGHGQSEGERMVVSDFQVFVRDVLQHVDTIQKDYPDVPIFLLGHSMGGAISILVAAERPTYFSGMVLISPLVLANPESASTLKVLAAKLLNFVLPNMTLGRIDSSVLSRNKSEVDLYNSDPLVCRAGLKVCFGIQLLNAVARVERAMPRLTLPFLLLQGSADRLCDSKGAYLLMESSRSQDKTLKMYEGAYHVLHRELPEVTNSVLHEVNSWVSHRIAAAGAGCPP
As to the kind of experiment: Inhibition of MAGL in mouse B16 cells assessed as increase in 2-arachidonoylglycerol level at 10 uM after 8 hrs by isotope dilution HPLC-MS method. The class given is cell-based. An outline of the steps:
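Murine B16 melanoma cells (MEMα, 10% FBS, 37 °C, 5% CO2), 5 × 10^6 cells/condition seeded 12 h, then exposed 8 h to 10 μM inhibitor or 0.1% DMSO in 1% FBS medium; cells plus medium extracted with chloroform–methanol with d5-2-AG, silica SPE cleanup, 2-AG quantified by APCI-positive HPLC–MS isotope dilution, normalized to vehicle.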

Assay [3] concerns T3, Monoglyceride lipase (Homo sapiens), Q99685 [C242A].
T3 sequence (whole entry): T1 sequence (whole entry) with C242A
Briefly: Inhibition of human MAGL C242A mutant expressed in Escherichia coli. An outline of the steps:
(§1)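 Homogenates of E. coli expressing wild-type or C201A, C208A, C242A or C208A/C242A mutant MAGL used as enzyme source in the [3H]-2-OG hydrolysis assay; n = 3 in duplicate.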

The species named for another assay is Homo sapiens. As to the kind of experiment: Selectivity ratio of IC50 for human recombinant FAAH to IC50 for human recombinant MAGL.
Assay [4] concerns T4, Monoglyceride lipase (Homo sapiens), Q99685 [C201A].
T4 sequence (whole entry): T1 sequence (whole entry) with C201A
As to the kind of experiment: Inhibition of human MAGL C201A mutant expressed in Escherichia coli. An outline of the steps:
as §1

The target of a further assay is T5, Monoglyceride lipase (Homo sapiens, UniProt Q99685).
T5 sequence (Q99685 whole entry): T1 sequence (whole entry)
As to the kind of experiment: Inhibition of human recombinant MAGL using [3H]-2-OG as substrate after 10 mins by liquid scintillation counter. An outline of the steps:
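Purified recombinant hMAGL (5 ng; Tris pH 8.0, 50 mM, 0.1% BSA) with inhibitor in DMSO and [3H]-2-OG (10 μM), 10 min at 37 °C; stopped with ice-cold methanol–chloroform, aqueous-phase radioactivity by liquid scintillation, no-enzyme blanks subtracted; pIC50 from dose–response, mean ± SEM of three experiments in duplicate.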

Assay [5] has as its system T6, Monoglyceride lipase (Homo sapiens), Q99685 [C208A,C242A].
T6 sequence (whole entry): T1 sequence (whole entry) with C208A, C242A
As to the kind of experiment: Inhibition of human MAGL C208A/C242A mutant expressed in Escherichia coli in presence of DTT.

The target in assay [6] is T1, Monoglyceride lipase (Homo sapiens). Briefly: Inhibition of MAGL at 10^-8.5 M after 30 mins by liquid scintillation counter. Summed up: (§2)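 Pure MAGL (105 ng, 20 μL) incubated 30 min at room temperature with inhibitor at 10−3 to 10−6 M or DMSO, then diluted 300-fold in Tris pH 8.0; after 15 min, aliquot assayed with [3H]-2-OG by standard protocol; same nominal post-dilution concentrations also assayed directly; percent of control, one-way ANOVA with Dunnett's test.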

Assay [7] has the same target. Briefly: Irreversible inhibition of MAGL at 10^-8.5 M measured after 300 times dilution. An outline of the steps:
as §2

Molecules are shown by their SMILES. Positions count from the first letter of the chain named. The source made the active and inactive calls. The rule behind the calls is not given here.

In the case of `CC(C)(C)c1ccc(CN2CCN(C(=S)Sc3ccc([N+](=O)[O-])cc3[N+](=O)[O-])CC2)cc1`, the inhibition entry in assay [1], in assay [3] and in [6] was “inactive” each time. In addition, the inhibition entry in assay [2], in assay [4], in assay [5] and in [7] was “Active” throughout. Further, in the assay listed under Homo sapiens, the Ratio IC50 is 11. Further, the IC50 on Monoglyceride lipase is 155 nM.
